ChEMBL document CHEMBL3091462 (J Nat Prod, 2013)
Active and inactive are the calls of the source. The rule behind the calls is not given here.

What was measured:
SW-620 [1] = assay: Antitumor activity against human SW620 cells xenografted in BALB/c-nude mouse assessed as reduction of tumor weight at 100 mg/kg, po administered every other day from day 2 to 21 (reference value: 417 mg); type: functional
In short: (§1)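 Male BALB/c-nude mice; 2 × 10^6 tumour cells in 0.2 mL PBS injected intradermally into the flank on day 0, n = 10 per group. Oral dosing every other day for 3 weeks, starting 2 days after inoculation. Caliper tumour volume = (width)2 × length/2, measured periodically. Tumours excised and weighed at day 21. Means ± SE.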

SW-620 [2] = assay: Antitumor activity against human SW620 cells xenografted in BALB/c-nude mouse assessed as reduction of tumor volume at 100 mg/kg, po administered every other day from day 2 to 21; type: functional, organism-based; design: dose 100 mg/kg; in short: as §1
HCT-116 [3] = assay: Antitumor activity against human HCT116 cells xenografted in BALB/c-nude mouse assessed as reduction of tumor volume at 100 mg/kg, po administered every other day from day 2 to 21; type: functional, organism-based; design: dose 100 mg/kg; in short: as §1
HCT-116 [4] = assay: Induction of apoptosis in human HCT116 cells expressing p21 siRNA assessed as change in cell morphology at 10 uM after 24 hrs by phase-contrast microscopic analysis; type: functional, cell-based
In short: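 Cells plated at 5 × 10^4 per well and transfected with 100 nM scrambled or p21 siRNA in OPTI-MEM for 4 h. Complete RPMI medium was added and cells grown a further 24 h, then exposed to 10 μM for 24 h. Viability measured by direct count after trypan blue staining. Morphology viewed by phase-contrast at 200×. Means ± SD, three experiments in triplicate.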

SW-620 [5] = assay: Induction of apoptosis in human SW620 cells assessed as increase of expression of cleaved caspase-9 and caspase-3 after 24 hrs by immunoblotting; type: functional, cell-based
In short: (§2)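 HCT-116 or SW-620 cells treated with 0–10 μM for 24 h, lysed, and run on 15% SDS-PAGE immunoblots. Probed for Bcl-2 (1:1000), Bax (1:500), caspase-9/-3 and their cleaved forms (1:1000), and β-actin (1:1000). Bands quantified by densitometry; means ± SD of three experiments in duplicate.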

HCT-116 [6] = assay: Induction of apoptosis in human HCT116 cells assessed as increase of expression of cleaved caspase-9 and caspase-3 after 24 hrs by immunoblotting; type: functional, cell-based; in short: as §2
HCT-116 [7] = assay: Induction of apoptosis in human HCT116 cells assessed as increase of Bax protein expression after 24 hrs by immunoblotting; type: functional, cell-based; in short: as §2
SW-620 [8] = assay: Induction of apoptosis in human SW620 cells assessed as reduction of Bcl-2 protein expression at 0.5 to 10 uM after 24 hrs by immunoblotting; type: functional, cell-based; in short: as §2
SW-620 [9] = assay: Induction of apoptosis in human SW620 cells at 10 uM after 48 hrs using Annexin V-FITC and propidium iodide staining by flow cytometry (reference value: 3.8 +/- 2.1%); type: functional
In short: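 Subconfluent cells in RPMI 1640 + 10% FBS treated with 0–10 μM for 48 h. Harvested cells incubated 10 min with FITC-annexin V/PI, then analysed by flow cytometry (488/525 nm for annexin V-FITC, 488/675 nm for PI). Reported as % apoptotic cells, means ± SD of three experiments in triplicate.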

SW-620 [10] = assay: Effect on p57 expression in p53 deficient human SW620 cells at 0.5 to 10 uM after 24 hrs by immunoblotting; type: functional, cell-based
SW-620 [11] = assay: Effect on p27 expression in p53 deficient human SW620 cells at 0.5 to 10 uM after 24 hrs by immunoblotting; type: functional, cell-based
SW-620 [12] = assay: Cell cycle arrest in human SW620 cells assessed as accumulation at G0/G1 phase at 1 uM after 48 hrs using propidium iodide staining by flow cytometry (reference value: 47.8 +/- 1.2%); type: functional
SW-620 [13] = assay: Cell cycle arrest in human SW620 cells assessed as accumulation at G0/G1 phase at 5 uM after 48 hrs using propidium iodide staining by flow cytometry (reference value: 47.8 +/- 1.2%); type: functional
SW-620 [14] = assay: Cell cycle arrest in human SW620 cells assessed as accumulation at G0/G1 phase at 10 uM after 48 hrs using propidium iodide staining by flow cytometry (reference value: 47.8 +/- 1.2%); type: functional
SW-620 [15] = assay: Cell cycle arrest in human SW620 cells assessed as accumulation at S phase at 10 uM after 48 hrs using propidium iodide staining by flow cytometry (reference value: 43.1 +/- 1%); type: functional
HCT-116 [16] = assay: Cell cycle arrest in human HCT116 cells assessed as accumulation at G2/M phase at 5 uM after 48 hrs using propidium iodide staining by flow cytometry (reference value: 7.1 +/- 0.3%); type: functional
HCT-116 [17] = assay: Cell cycle arrest in human HCT116 cells assessed as accumulation at S phase at 5 uM after 48 hrs using propidium iodide staining by flow cytometry (reference value: 36.3 +/- 1.7%); type: functional
HCT-116 [18] = assay: Cell cycle arrest in human HCT116 cells assessed as accumulation at G0/G1 phase at 1 uM after 48 hrs using propidium iodide staining by flow cytometry (reference value: 56.7 +/- 1.9%); type: functional
HCT-116 [19] = assay: Cell cycle arrest in human HCT116 cells assessed as accumulation at G2/M phase at 0.1 uM after 48 hrs using propidium iodide staining by flow cytometry (reference value: 7.1 +/- 0.3%); type: functional
HCT-116 [20] = assay: Cytotoxicity against human HCT116 cells assessed as cell viability at 10 uM after 48 to 72 hrs; type: functional, cell-based
In short: (§3)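 Cells seeded at 10^5 per well in RPMI 1640/10% FBS at 37 °C. Subconfluent cells exposed to 0, 0.1, 0.5, 1, 2, 5 or 10 μM for 48 h, or to 10 μM for 24, 48 and 72 h; ethanol vehicle, at most 0.01% v/v final. Cells trypsinized and counted by hemocytometer. Viability as % of control, means ± SD, three experiments in triplicate.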

[21] = Cytotoxicity against human CCD-112CoN cells assessed as cell viability up to 10 uM after 24 to 72 hrs; type: cell-based; in short: as §3
SW-620 [22] = assay: Cytotoxicity against human SW620 cells assessed as cell death at 2 uM after 48 hrs; type: functional, cell-based; in short: as §3
HCT-116 [23] = assay: Cytotoxicity against human HCT116 cells after 24 to 72 hrs; type: functional, cell-based; in short: as §3

Compound: CC(C)c1cccc(=O)c(O)c1 [HINOKITIOL]
- Activity (SW-620 [1]): 252 mg
- Activity (SW-620 [2]): Active
- Activity (HCT-116 [3]): Active
- Activity (HCT-116 [4]): inactive
- Activity (SW-620 [5]): Dose-dependent effect
- Activity (HCT-116 [6]): Dose-dependent effect
- Activity (HCT-116 [7]): Dose-dependent effect
- Activity (SW-620 [8]): Active
- Activity (SW-620 [9]): 80.3%
- Activity (SW-620 [10]): inactive
- Activity (SW-620 [11]): inactive
- Activity (SW-620 [12]): 45.6%
- Activity (SW-620 [13]): 40.8%
- Activity (SW-620 [14]): 11.5%
- Activity (SW-620 [15]): 87%
- Activity (HCT-116 [16]): 11.9%
- Activity (HCT-116 [17]): 43.5%
- Activity (HCT-116 [18]): 55.1%
- Activity (HCT-116 [19]): 7.5%
- Activity (HCT-116 [20]): Active
- Activity [21]: Non-toxic
- Activity (SW-620 [22]): Active
- IC50 (HCT-116 [23]): 4.5 µM
- growth inhibition (GI) (HCT-116 [23]): Dose-dependent effect
